From PubChem BioAssay
The list is not random: actives were taken first. Their share in the collection is about 2.3%.
EWS-Fli block = inhibitors of EWS/Fli oncoprotein transcriptional activity | A673 NR0B1-luciferase reporter, viability-normalised | inhibition, % at 12.6 µM | actives 0.67% (n = 350,000);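 active means mean inhibition of at least 50% after viability correction, with every replicate also passing that limit; inconclusive means mean reaches 50% but only one of two replicates passes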;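 further: firefly luciferase signal divided by Alamar Blue viability fluorescence both relative to DMSO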
Env fusion inh = blocks HIV Env-driven cell-cell fusion; HeLa-JRFL Env/CEM21 cell fusion, luciferase; inhibition, % at 12.3 µM; actives 1.1% (n = 360,000); AID 651610;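 active means mean replicate inhibition score of at least 50 and every replicate individually at or above 50; inconclusive means only one of the two criteria met; inactive means mean below 50 and not all replicates reaching 50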
CFTR F508del cor = correctors of CFTR F508del function in bronchial epithelial cells; actives 0.36% (n = 350,000); CFBE cells, YFP halide quenching; stimulated with forskolin plus potentiator P3; % fluorescence drop versus neutral controls; AID 720511; activity (quench increase), % at 7.58 µM;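 active means mean added fluorescence quench of at least 8% versus neutral control, with both replicates also reaching 8%; inconclusive means only one of the mean or replicate conditions met; inactive means mean below 8% and not both replicates reaching 8%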;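 further: cells transiently co-express mutant CFTR-F508del with the halide-sensitive YFP; corrector assay measuring rescue of mutant channel to the surface after 24 h compound exposure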
PGC1a acetyl inh = modulators of PGC1a acetylation | U2OS PGC1a acetylation, AlphaScreen anti-acetyl-lysine; with virally co-expressed GCN5 acetyltransferase | inhibition, % at 15.6 µM | actives 0.17% (n = 350,000) | AID 651687;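 active means every replicate shows inhibition of at least 40%; inconclusive means mean inhibition at least 40% but some replicate below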
FN deposit inh = fibronectin deposition inhibition | AH1F fibroblasts, Alexa488-fibronectin deposition fluorescence, overnight | inhibition, % at 12.6 µM | actives 0.086% (n = 350,000);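 active means mean inhibition across replicates of 30% or more, regardless of how many single replicates reach that level; inconclusive means mean under 30% yet at least half of replicates reach 30%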
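Assay system: AH1F fibroblasts / Quantity: 10000 cells per well / Medium: DMEM plus 2% serum, read in PBS / Reagent: labelled fibronectin 24 nM / Dosing: single dose, pinned / Times: 1 h cell attachment, overnight exposure to compound and label / Signal: fluorescence, ex 485 nm, em 525 nm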
PAX8 reporter = inhibitors of PAX8 transcriptional activity in RMG-I cells | RMG-I TPO-luciferase reporter, SteadyGlo, 24 h | actives 1.2% (n = 360,000) | AID 652154 | inhibition, % at 12.6 µM;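 active means mean replicate inhibition at least 60% with every replicate also reaching 60%; inconclusive means only one of the two criteria is met; inactive means mean below 60% and not all replicates reaching 60%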;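 further: luciferase light reporting Pax8 driven TPO promoter activity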
Of the large screens only hits and unclear results are named; the others gave an inactive call; ! = a repeat was not active; [ ] = dose if it differs, or a comment.

CCc1ccc([C@H]2[C@@H]3C(=O)C[C@@H]4C(=O)N(C5CCCCC5)C(=O)[C@@H]4[C@@H]3CN2S(=O)(=O)c2ccc(C)cc2)cc1	Env fusion inh 155 (no result: FN deposit inh)
COc1ccc(S(=O)(=O)Nc2ccc3c(c2)C(=O)N([C@H](C)CO)C[C@@H](C)[C@H](CN(C)Cc2ccc(C(F)(F)F)cc2)OCCCC[C@H](C)O3)cc1	none (no result: FN deposit inh)
CCN(CC)S(=O)(=O)c1cccc(C(=O)NC(C(=O)NCCc2ccccn2)C(C)C)c1 (stereo unspecified)	none (no result: PAX8 reporter)
COc1ccc(NC(=O)N[C@@H]2CC[C@@H](CCNC(=O)Cc3ccncc3)O[C@H]2CO)cc1	none
COc1ccc(C(NC(=O)c2cc(OC)ccc2OC)c2ccccc2)cc1 (stereo unspecified)	none (no result: PGC1a acetyl inh)
Cc1cccc(NC(=S)N=Nc2c(O)n(C)c3ccc(S(=O)(=O)N4CCOCC4)cc23)c1	Env fusion inh 58 (no result: PGC1a acetyl inh, PAX8 reporter)
Cc1cccc(Nc2nc(-c3c(C)nc4ccccn34)cs2)c1	Env fusion inh 92 (no result: EWS-Fli block, CFTR F508del cor, PAX8 reporter)
COc1ccc2c3c([nH]c2c1)[C@@H](CO)N(C(=O)c1cccnc1)CC31CN(C(=O)NC(C)C)C1	none (no result: PGC1a acetyl inh, FN deposit inh, PAX8 reporter)
CN1C(=O)c2cc(NC(=O)NC3CCCC3)ccc2OC[C@H]2O[C@H](CC(=O)NC3CCC3)CC[C@@H]21	none
COc1ccc2c3c(n(C)c2c1)[C@H](CO)N(C(=O)c1cccnc1)CC31CCN(S(C)(=O)=O)CC1	none (no result: Env fusion inh, FN deposit inh, PAX8 reporter)
CC(C)CC#Cc1cnc2c(c1)C(=O)N([C@H](C)CO)C[C@H](C)[C@H](CN(C)Cc1ccccc1)O2	none (no result: EWS-Fli block, Env fusion inh)
CN1C(=O)c2cc(NC(=O)c3cccc(Cl)c3)ccc2OC[C@H]2O[C@@H](CC(=O)NC3CCCCC3)CC[C@H]21	Env fusion inh 56[16.7 µM]
COc1ccc2c3c(n(C)c2c1)[C@H](CO)N(C(=O)C1CCCCC1)CC31CN(C(=O)Nc2cccc(F)c2)C1	none (no result: Env fusion inh, PGC1a acetyl inh, FN deposit inh)
CCN1CCCC(OC(=O)c2cc(-c3ccccc3Cl)nc3ccccc23)C1 (stereo unspecified)	CFTR F508del cor 12 (no result: PGC1a acetyl inh)
C[C@@H]1CN([C@H](C)CO)S(=O)(=O)c2ccc(C#Cc3ccc(F)cc3)cc2O[C@@H]1CN(C)C(=O)NC1CCCCC1	none
O=C(O)c1ccc2nc(-c3ccccc3)sc2c1	PAX8 reporter 73.9 (no result: CFTR F508del cor, FN deposit inh)
COCC#Cc1ccc2c(c1)O[C@H](CN(C)CC1CCOCC1)[C@@H](C)CN([C@@H](C)CO)S2(=O)=O	none (no result: FN deposit inh, PAX8 reporter)
C[C@@H]1CN([C@@H](C)CO)C(=O)c2cc(NC(=O)c3ccccc3)ccc2O[C@@H](C)CCCCO[C@H]1CN(C)S(=O)(=O)c1cn(C)cn1	none (no result: EWS-Fli block, Env fusion inh)
Cc1n[nH]c(C)c1S(=O)(=O)N(CC(=O)Nc1ccc2c(c1)OCCO2)c1ccc(C(C)C)cc1	Env fusion inh 58.8
O=C1N[C@H](Cc2ccccc2)COCc2cnnn2CC[C@H]1Cc1cccc(F)c1	none (no result: EWS-Fli block, Env fusion inh, CFTR F508del cor, PGC1a acetyl inh, PAX8 reporter)
CN(C)CC(=O)N1CC(=O)N2[C@H](CO)[C@@H](c3ccc(-c4ccc(C#N)cc4)cc3)[C@H]2C1	none (no result: Env fusion inh, FN deposit inh)
C[C@@H]1CCCCO[C@@H](CN(C)Cc2ccc(Cl)c(Cl)c2)[C@H](C)CN([C@H](C)CO)C(=O)c2cc(NS(=O)(=O)c3cccs3)ccc2O1	Env fusion inh inconclusive, PAX8 reporter inconclusive
CCC(=O)Nc1ccc2c(c1)C(=O)N(C)[C@H]1CC[C@H](CC(=O)Nc3ccc(C(C)C)cc3)O[C@@H]1CO2	none
C[C@@H]1CCCCO[C@H](CN(C)S(=O)(=O)c2ccccc2)[C@H](C)CN([C@@H](C)CO)C(=O)c2cc(NS(=O)(=O)c3ccc(Cl)cc3)ccc2O1	PAX8 reporter 81.2
C[C@@H]1CN([C@@H](C)CO)C(=O)c2cccc(NC(=O)C3CCCCC3)c2O[C@H]1CN(C)Cc1ccccc1	Env fusion inh 63[16.7 µM] (no result: PGC1a acetyl inh, FN deposit inh)
CCCCC(=O)NC(c1ccc(OC)cc1)c1ccc2cccnc2c1O (stereo unspecified)	PAX8 reporter 71 (no result: PGC1a acetyl inh)
C[C@H](CO)N1C[C@H](C)[C@H](CN(C)Cc2ccc(C(F)(F)F)cc2)OCCCC[C@H](C)Oc2ccc(NS(=O)(=O)c3ccc(F)cc3)cc2C1=O	EWS-Fli block 73, PAX8 reporter 106
O=C(c1ccc(-c2nc3ccccc3s2)s1)N1CCOCC1	EWS-Fli block 77, Env fusion inh inconclusive, PAX8 reporter 66 (no result: PGC1a acetyl inh)
CCOc1ccc(NC(=O)Nc2cccc(C(=O)O)c2)cc1	EWS-Fli block 91, Env fusion inh 63, PAX8 reporter 99
CN(C(=O)COc1ccccc1C(=O)NCCOc1ccccc1)c1ccccc1	PAX8 reporter 74 (no result: EWS-Fli block, CFTR F508del cor, PGC1a acetyl inh)
O=C1c2ccccc2C(=O)c2[nH]c(=O)[nH]c21	PAX8 reporter 91 (no result: PGC1a acetyl inh)
CNc1ccc(Br)cc(C(=O)/C=C/c2ccc(Cl)cc2Cl)c1=O	PAX8 reporter 66 (no result: PGC1a acetyl inh)
COC(=O)C[C@@H]1CC[C@H]2[C@@H](COC[C@H](O)CN2S(=O)(=O)c2ccccc2C)O1	none (no result: Env fusion inh)
